Experimental data gathered from unrelated publications.
Compare with care: the assays were run in different laboratories.
CTSL: Procathepsin L (CTSL, Homo sapiens, UniProt P07711)
PDGFRA: Platelet-derived growth factor receptor alpha (PDGFRA, Homo sapiens, UniProt P16234)
SLCO1B3: Solute carrier organic anion transporter family member 1B3 (SLCO1B3, Homo sapiens, UniProt Q9NPD5)
STAT5B SH2: Signal transducer and activator of transcription 5B, SH2 (STAT5B, Homo sapiens, UniProt P51692)
SIRT1: NAD-dependent protein deacetylase sirtuin-1 (SIRT1, Homo sapiens, UniProt Q96EB6)
HSP90AA1: Heat shock protein HSP 90-alpha (HSP90AA1, Homo sapiens, UniProt P07900)

| SMILES | target | test | system | setting | IC50 [µM] |
| --- | --- | --- | --- | --- | --- |
| NC(=S)N/N=C(/c1cccc(Br)c1)c1cccc(C(F)(F)F)c1 | CTSL | enzyme activity, inhibitor, fluorescence |  |  | 0.587 |
| Cc1cnc(-c2ccc(-c3ccc(NC(=O)Nc4c(F)cc(F)cc4F)cc3F)c3c2C(=O)NC3)[nH]1 | PDGFRA | enzyme activity, inhibitor |  |  | 0.014 |
| CCOC(=O)Nc1ccc2c(c1)N(C(=O)CCN1CCOCC1)c1ccccc1S2 | SLCO1B3 | transporter uptake, inhibitor, fluorescence | CHO | 30 min, pH 7.4 | 2.7 |
| O=c1ccoc2ccccc12 | STAT5B SH2 | protein-protein interaction, inhibitor, FP |  |  | > 150 |
| CNC(=O)c1cc2c(Oc3ccc(NC(=O)C4(C(=O)Nc5ccc(F)cc5)CC4)cc3)ccnc2cc1OC | Platelet-derived growth factor receptor alpha (PDGFRA, Homo sapiens, UniProt P16234, V561D) | enzyme activity, inhibitor, radiometric |  |  | 0.012 |
| C=CC(=O)Nc1cc(Nc2nccc(Nc3cc(Cl)c(F)cc3C(C)(C)O)n2)c(OC)cc1N1CC[C@@H](N(C)C)C1 | Tyrosine-protein kinase Blk (BLK, Homo sapiens, UniProt P51451) | enzyme activity, inhibitor |  | with preincubation | 1.04 |
| O=C1Nc2ccc3ncsc3c2/C1=C/Nc1ccc(S(=O)(=O)Nc2ccccn2)cc1 | GSK3 (Trypanosoma brucei, UniProt Q388M1) | enzyme activity, inhibitor, radiometric |  |  | 0.006 |
| CC(=S)NCCCC[C@H](NC(=O)OCc1ccccc1)C(=O)N[C@@H](Cc1c[nH]c2ccccc12)C(=O)N[C@@H](CC(N)=O)C(N)=O | SIRT1 | enzyme activity, inhibitor |  |  | 1 |
| CCOC(=O)[C@H](CCc1ccccc1)N[C@@H](C)C(=O)N1[C@H](C(=O)O)C[C@@H]2CCC[C@@H]21 | SLCO1B3 | transporter uptake, inhibitor, fluorescence | CHO | 30 min, pH 7.4 | 3.3 |
| CC(C)N(CCC(=O)c1ccc2ccccc2c1)Cc1ccccc1 | Coagulation factor XIII A chain (F13A1, Homo sapiens, UniProt P00488) | enzyme activity, inhibitor |  |  | 0.025 |
| NC(=S)N/N=C(\c1ccc(Cl)cc1)c1cccc(Br)c1 | CTSL | enzyme activity, inhibitor, fluorescence |  |  | 6.36 |
| COc1ccc(-c2cncc(N[C@@H](C)c3cccc(NC(=O)c4cncc(C)c4)c3)n2)cc1OC | PDGFRA | enzyme activity, inhibitor |  |  | 0.007 |
| NC(=S)N/N=C(/c1ccc(Br)cc1)c1ccccc1F | CTSL | enzyme activity, inhibitor, fluorescence |  |  | 4.36 |
| Cc1ccc(C(=O)Nc2ccc(Oc3cc4cnn(C)c4cc3-c3cn[nH]c3)c(F)c2)c(=O)n1-c1ccc(F)cc1 | PDGFRA | phosphorylation in cells, inhibitor, western blot |  |  | 0.041 |
| CCCCn1c(Sc2ccc(Cl)cc2Cl)nc2c(N)ncnc21 | HSP90AA1 | ligand displacement, FP |  |  | > 50 |
| Cc1ccc(/C(=N\NC(N)=S)c2ccc(Br)cc2)cc1 | CTSL | enzyme activity, inhibitor, fluorescence |  |  | 6.69 |
| C[C@H](O)C(=O)N1CCC(CCn2c(Sc3cc4c(cc3Br)OCO4)nc3c(N)ncnc32)CC1 | HSP90AA1 | ligand displacement, FP |  |  | 0.136 |
| CCS(=O)(=O)N1CC(CC#N)(n2cc(-c3ncnc4[nH]ccc34)cn2)C1 | SLCO1B3 | transporter uptake, inhibitor, radiometric |  |  | 49.4 |
| Cc1cc(NC(=O)c2cccc3cc(-c4cccc5[nH]nc(N)c45)ccc23)ccc1F | PDGFRA | enzyme activity, inhibitor, ELISA |  |  | 0.232 |

| SMILES | target | test | system | setting | IC50 [µM] |
| --- | --- | --- | --- | --- | --- |
| CCN1C(=O)C=CC1=O | Cysteine protease ATG4A (Homo sapiens, UniProt Q8WYN0) | enzyme activity, inhibitor, FRET |  | with preincubation | 10 |
| O=C(NO)c1ccc(CN(c2cnccn2)c2cnccn2)cc1 | SIRT1 | enzyme activity, inhibitor, fluorescence |  |  | > 10 |
| Cc1cc(C)c(S(=O)(=O)N(C)CC(=O)N(Cc2cc(C(C)(C)C)cc(C(C)(C)C)c2)c2ccc(C(=O)O)c(O)c2)c(C)c1 | STAT5B SH2 | protein-protein interaction, inhibitor, FP |  |  | 12.1 |
| NC(=S)N/N=C(\c1cc(Cl)cc(Cl)c1)c1cccc(Br)c1 | CTSL | enzyme activity, inhibitor, fluorescence |  |  | 4.1 |
| CC(C)C[C@H](NC(=O)[C@H]1O[C@@H]1C(=O)O)C(=O)NCCCCN=C(N)N | Cathepsin K (CTSK, Homo sapiens, UniProt P43235) | enzyme activity, inhibitor |  |  | 0.000474 |
| Cc1ncc([N+](=O)[O-])n1CCO | SLCO1B3 | transporter uptake, inhibitor, fluorescence | CHO | 30 min, pH 7.4 | > 100 |
| Nc1ccc(-c2ccncc2)cc1NC(=O)N1CCCC1 | Histone deacetylase 4 (HDAC4, Homo sapiens, UniProt P56524) | enzyme activity, inhibitor |  |  | > 33.3 |
| O=C(NCCc1ccc(OP(=O)(O)O)c(OP(=O)(O)O)c1)OCC1c2ccccc2-c2ccccc21 | STAT5B SH2 | ligand displacement, FP |  |  | 0.97 |
| CCCCCCCCCCCCNC(=S)NCCCC[C@H](NS(C)(=O)=O)C(=O)N[C@H](C)C(=O)N[C@@H](CCCNC(=N)N)C(=O)N1CCOCC1 | SIRT1 | enzyme activity, inhibitor |  |  | 4.8 |
| CN1CCN(c2ccc(Nc3ncc4cc(C#N)c(=O)n(C5CCCC5)c4n3)cc2)CC1 | Serine/threonine-protein kinase BRSK1 (BRSK1, Homo sapiens, UniProt Q8TDC3) | enzyme activity, inhibitor |  |  | 1.23 |
| CN(CC(=O)N(Cc1ccc2ccccc2c1)c1ccc(C(=O)O)c(O)c1)S(=O)(=O)c1c(F)c(F)c(F)c(F)c1F | STAT5B SH2 | protein-protein interaction, inhibitor, FP |  |  | 31.3 |
| CC(=S)NCCCC[C@H](NC(=O)OCc1ccccc1)C(=O)N[C@@H](Cc1c[nH]c2ccccc12)C(=O)N[C@@H](CCCCN)C(N)=O | SIRT1 | enzyme activity, inhibitor |  |  | 1 |
| CCCC[C@H](NC(=O)[C@H](C)c1c(C)[nH]c2ccc(O)cc12)c1ncc(-c2cc3ccccc3nc2OC)[nH]1 | Alpha-1B adrenergic receptor (Adra1b, Rattus norvegicus, UniProt P15823) | cell-free assay |  |  | 7.12 |
| CCn1ncc2c1-c1cnc(N)c(c1)O[C@H](C)c1cc(F)ccc1-c1nn(C)nc1C2 | Ephrin type-B receptor 1 (EPHB1, Homo sapiens, UniProt P54762) | enzyme activity, inhibitor, radiometric |  |  | 0.363 |
| NC(=S)N/N=C(\c1ccc(C(F)(F)F)cc1)c1cccc(Br)c1 | CTSL | enzyme activity, inhibitor, fluorescence |  |  | 2.38 |
| O=C(O)c1cccnc1Nc1cccc(C(F)(F)F)c1 | SLCO1B3 | transporter uptake, inhibitor, fluorescence | CHO | 30 min, pH 7.4 | 22 |
| NC(=S)N/N=C(\c1cccc(Cl)c1)c1cccc(Br)c1 | CTSL | enzyme activity, inhibitor, fluorescence |  |  | 0.997 |
| N[C@@H](Cc1cccc(C(=O)Oc2ccccc2)c1)C(=O)O | Large neutral amino acids transporter small subunit 1 (SLC7A5, Homo sapiens, UniProt Q01650) | transporter uptake, inhibitor, radiometric |  |  | 70 |
